Data reported in publication PMC3755765 (ChemMedChem, 2013).
In brackets after ≈: the same amount, converted by molar mass. Several values for one entry are separate records, joined by “and”; a condition that tells them apart may be missing. Equal entries are not always repeated. Entries after “also recorded” stand apart in the source; their conditions may differ. Where two headings read alike, the source gives them in different places.

Assays:
[1] = test system: T. gondii tachyzoites; test: Parasite tissue culture assay: inhibition of T. gondii tachyzoites in HFF; type: cell-based, Toxoplasma gondii; conditions: for MIC50 / IC50: Toxoplasma gondii; for Activity in the parasite-based assay: T. gondii tachyzoites
[2] = target: T1, TgENR (Toxoplasma gondii, UniProt Q6UCJ9); test: TgENR enzyme assay; type: biochemical; conditions: for inhibition at 1 µM: read-out: Cpd. conc. [1 μM]/% Inh.: percentage of inhibition of TgENR; for Activity in the enzyme-based assay: purified TgENR; for TgENR IC50 fold lower than that of analog 9c: 38 and 54 nM vs 130 nM
T1 sequence (Q6UCJ9 28-417): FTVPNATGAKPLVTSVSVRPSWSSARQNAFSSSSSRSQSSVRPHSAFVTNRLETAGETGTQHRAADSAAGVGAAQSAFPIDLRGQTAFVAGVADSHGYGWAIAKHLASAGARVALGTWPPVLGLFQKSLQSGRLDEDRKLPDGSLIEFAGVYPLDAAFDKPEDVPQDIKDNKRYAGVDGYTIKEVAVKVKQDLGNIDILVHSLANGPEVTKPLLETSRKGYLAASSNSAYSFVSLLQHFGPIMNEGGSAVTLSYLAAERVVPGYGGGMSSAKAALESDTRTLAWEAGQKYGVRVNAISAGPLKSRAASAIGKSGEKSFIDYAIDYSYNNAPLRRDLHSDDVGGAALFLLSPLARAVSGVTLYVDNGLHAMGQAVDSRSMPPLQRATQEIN

[3] = test system: P. falciparum strain D6 (CDC/Sierra Leone); test: Malaria SYBR Green I-based fluorescence assay, strain D6; type: cell-based; conditions: Plasmodium falciparum, D6, 72 h, read-out: SYBR Green D6 IC50
Summary of the method: (§1)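 Late-ring or early-trophozoite parasites at 0.3% starting parasitemia and 2% hematocrit were added to plates predosed with quadruplicate 12-point two-fold dilutions in DMSO (final […]), with mefloquine as reference. Plates were incubated 72 h at 37°C under 5% CO2/5% O2/90% N2, lysed with Tris/EDTA/Triton X/saponin buffer with SYBR Green I (final 10x), kept dark 24 h at RT, and read as RFU. A chloroquine batch control at 2000 ng/ml validated each run.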

[4] = test system: P. falciparum strain TM91C235 (WRAIR, Thailand, chloroquine resistant); test: Malaria SYBR Green I-based fluorescence assay, strain TM91C235; type: cell-based; conditions: Plasmodium falciparum, 72 h, read-out: SYBR Green C235 IC50
Summary of the method: as §1

[5] = test system: Human Foreskin Fibroblasts (HFF); test: Toxicity for host cells; conditions: for Parasite tissue culture assay HFF (HFF toxicity): human foreskin fibroblasts, highest concentration tested 10 μM
[6] = 72 h, read-out: Parasite tissue culture assay MIC50

SMILES | MIC50 [1, 6] | inhibition at 1 µM [2] | IC50 [3] | IC50 [4] | Parasite tissue culture assay HFF (HFF toxicity) [5] | IC50 [2] | Activity in the parasite-based assay [1] | Activity in the enzyme-based assay [2] | TgENR IC50 fold lower than that of analog 9c [2] | IC50 ([1]; read-out: IC50 (MIC50) against Toxoplasma gondii tachyzoites) | TgENR IC50 fold higher than that of 16c ([2]; 43 vs 26 nM) | Toxicity to the host cells [5] | IC50 [1, 6]
O=C(Nc1ccccc1)c1ccc(Oc2ccc(Cl)cc2Cl)c(O)c1 [Compound 30a, 4-(2,4-Dichlorophenoxy)-3-hydroxy-N-phenylbenzamide] | > 10 µM | 7% | > 2 µg/mL | > 2 µg/mL | >10 µM | – | – | – | – | – | – | – | –
CCCCc1cc(-c2ccc(Oc3ccc(Cl)cc3O)c(Cl)c2)no1 [Compound 24a, 2-[4-(5-Butyl-1,2-oxazol-3-yl)-2-chlorophenoxy]-5-chlorophenol] | 8 µM (≈ 3.03 µg/mL) | 92% | – | – | >10 µM | 18 nM | – | – | – | – | – | – | –
O=C(NCc1ccc(Oc2ccc(Cl)cc2O)c(Cl)c1)c1cc(-c2ccccc2)on1 [Compound 37b, N-[3-Chloro-4-(4-chloro-2-hydroxyphenoxy)benzyl]-5-phenyl-1,2-oxazole-3-carboxamide] | > 10 µM | 80% | – | – | – | – | – | – | – | – | – | – | –
CCCCCCNC(=O)c1ccc(Oc2ccc(Cl)cc2Cl)c(O)c1 [Compound 30d, 4-(2,4-Dichlorophenoxy)-N-hexyl-3-hydroxybenzamide] | > 10 µM | 30% | > 2 µg/mL | > 2 µg/mL | >10 µM | – | – | – | – | – | – | – | –
COc1cc(Cn2cc(CCO)nn2)ccc1Oc1ccc(Cl)cc1Cl [Compound 8d, 2-[1-[4-(2,4-Dichlorophenoxy)-3-methoxybenzyl]-1H-1,2,3-triazol-4-yl]ethanol] | > 10 µM | 12% | – | – | > 10 µM | – | lack of activity | lack of activity | – | – | – | – | –
Oc1cc(Cn2ccnn2)ccc1Oc1ccc(Cl)cc1Cl [Compound 9c, 2-(2,4-Dichlorophenoxy)-5-(1H-1,2,3-triazol-1-ylmethyl)phenol] | 10 µM (≈ 3.36 µg/mL) | 93% | 4.71 µM and 1.58 µg/mL | > 2 µg/mL | >10 µM | 130 nM | – | – | – | – | – | – | –
CCCCc1cn(Cc2ccc(Oc3ccc(Cl)cc3Cl)c(O)c2)nn1 [Compound 9a, 5-[(4-Butyl-1H-1,2,3-triazol-1-yl)methyl]-2-(2,4-dichlorophenoxy)phenol] | > 10 µM | 94% | – | – | > 10 µM | 38 nM | inactive | – | approximately 3 fold | – | – | – | –
Oc1cc(-c2cc(-c3ccccc3)on2)ccc1Oc1ccc(Cl)cc1Cl [Compound 20b, 2-(2,4-Dichlorophenoxy)-5-(5-phenyl-1,2-oxazol-3-yl)phenol] | > 10 µM | 40% | – | – | > 10 µM | – | completely inactive | completely inactive | – | – | – | – | –
Oc1cc(Cl)ccc1Oc1ccc(CNc2ccccc2)cc1Cl [Compound 41b, 5-Chloro-2-[2-chloro-4-[(phenylamino)methyl]phenoxy]phenol] | > 10 µM | 94% | – | – | >10 µM | – | – | – | – | – | – | – | –
CCCCCCNCc1ccc(Oc2ccc(Cl)cc2O)c(Cl)c1 [Compound 41a, 5-Chloro-2-[2-chloro-4-[(hexylamino)methyl]phenoxy]phenol] | 1 µM (≈ 0.368 µg/mL) | 25% | – | – | >10 µM | – | activity comparable to or better than that of triclosan | completely inactive | – | – | – | – | –
O=C(c1ccccc1)c1ccc(Oc2ccc(Cl)cc2Cl)c(O)c1 [Compound 43b, [4-(2,4-Dichlorophenoxy)-3-hydroxyphenyl](phenyl)methanone] | > 10 µM | 78% | > 2 µg/mL | > 2 µg/mL | >10 µM | 750 nM | ineffective | only weak activity; also recorded: only weak inhibition | – | – | – | – | –
Oc1cc(Cl)ccc1Oc1ccc(Cn2cc(-c3ccccc3)nn2)cc1Cl [Compound 16b, 5-Chloro-2-[2-chloro-4-[(4-phenyl-1H-1,2,3-triazol-1-yl)methyl]phenoxy]phenol] | 1 µM (≈ 0.412 µg/mL) | 82% | – | – | >10 µM | – | activity comparable to or better than that of triclosan | – | – | – | – | – | –
CCCCc1cn(Cc2ccc(Oc3ccc(Cl)cc3O)c(Cl)c2)nn1 [Compound 16a, 2-[4-[(4-Butyl-1H-1,2,3-triazol-1-yl)methyl]-2-chlorophenoxy]-5-chlorophenol] | 0.25 µM (≈ 0.0981 µg/mL) | 90% | – | – | >10 µM | – | – | – | – | 250 nM | 1.6 fold | without apparent toxicity to the host cells | –
O=C(c1ccc(Oc2ccc(Cl)cc2Cl)c(O)c1)N1CCOCC1 [Compound 30c, [4-(2,4-Dichlorophenoxy)-3-hydroxyphenyl](morpholin-4-yl)methanone] | > 10 µM | 43% | > 2 µg/mL | > 2 µg/mL | >10 µM | – | – | – | – | – | – | – | –
CCCCc1cc(-c2ccc(Oc3ccc(Cl)cc3Cl)c(O)c2)no1 [Compound 20a, 5-(5-Butyl-1,2-oxazol-3-yl)-2-(2,4-dichlorophenoxy)phenol] | > 10 µM | 59% | – | – | > 10 µM | – | completely inactive | completely inactive | – | – | – | – | –
CCC(=O)c1ccc(Oc2ccc(Cl)cc2Cl)c(O)c1 [Compound 43a, 1-[4-(2,4-Dichlorophenoxy)-3-hydroxyphenyl]propan-1-one] | – | 85% | 2.75 µM and 0.857 µg/mL | > 2 µg/mL | >10 µM | – | ineffective | only weak activity; also recorded: only weak inhibition | – | – | – | – | > 10000 nM
CCCCCCNCc1ccc(Oc2ccc(Cl)cc2Cl)c(O)c1 [Compound 39c, 2-(2,4-Dichlorophenoxy)-5-[(hexylamino)methyl]phenol] | 3 µM (≈ 1.1 µg/mL) | 16% | 2.75 µM and 0.857 µg/mL | > 2 µg/mL | – | – | activity comparable to or better than that of triclosan | completely inactive | – | – | – | – | –
N#Cc1ccc(Oc2ccc(Cl)cc2Cl)c(O)c1 [Compound 27, 4-(2,4-Dichlorophenoxy)-3-hydroxybenzonitrile] | 2 µM (≈ 0.56 µg/mL) | 97% | – | – | > 10 µM | – | – | – | – | – | – | – | –
Oc1cc(Cn2cc(-c3ccccc3)nn2)ccc1Oc1ccc(Cl)cc1Cl [Compound 9b, 2-(2,4-Dichlorophenoxy)-5-[(4-phenyl-1H-1,2,3-triazol-1-yl)methyl]phenol] | > 10 µM | 93% | – | – | > 10 µM | 54 nM | inactive | – | ~2 fold | – | – | – | –
C[Si](C)(C)c1cc(-c2ccc(Oc3ccc(Cl)cc3Cl)c(O)c2)no1 [Compound 20c, 2-(2,4-Dichlorophenoxy)-5-[5-(trimethylsilyl)-1,2-oxazol-3-yl]phenol] | 7 µM (≈ 2.76 µg/mL) | 25% | – | – | > 10 µM | – | – | – | – | – | – | – | –
Cc1cc(C(=O)NCc2ccc(Oc3ccc(Cl)cc3Cl)c(O)c2)no1 [Compound 33, N-[4-(2,4-Dichlorophenoxy)-3-hydroxybenzyl]-5-methyl-1,2-oxazole-3-carboxamide] | 10 µM (≈ 3.93 µg/mL) | 96% | – | – | – | – | – | – | – | – | – | – | –
Oc1cc(Cl)ccc1Oc1ccc(-c2cc(-c3ccccc3)on2)cc1Cl [Compound 24b, 5-Chloro-2-[2-chloro-4-(5-phenyl-1,2-oxazol-3-yl)phenoxy]phenol] | 10 µM (≈ 3.98 µg/mL) | 88% | – | – | >10 µM | 28 nM | – | – | – | – | – | – | –
O=C(NCc1ccc(Oc2ccc(Cl)cc2O)c(Cl)c1)c1ccc2cc(O)ccc2c1 [Compound 37d, N-[3-Chloro-4-(4-chloro-2-hydroxyphenoxy)benzyl]-6-hydroxynaphthalene-2-carboxamide] | – | 89% | – | – | – | – | – | Reasonable activity | – | – | – | – | > 10000 nM
Cc1cc(C(=O)NCc2ccc(Oc3ccc(Cl)cc3O)c(Cl)c2)no1 [Compound 37a, N-[3-Chloro-4-(4-chloro-2-hydroxyphenoxy)benzyl]-5-methyl-1,2-oxazole-3-carboxamide] | 5 µM (≈ 1.97 µg/mL) | 88% | – | – | – | – | activity comparable to or better than that of triclosan | – | – | – | – | – | –
